Activity calls are given as the source filed them.

For data set [1], the species on record is Danio rerio. Description: Inhibition of pigmentation in zebrafish assessed as decrease in size of black spots pre-treated with 0.2 mM compound at 9 hrs post fertilization followed by mock treatment for 37 hrs by microscopic analysis. The class given is functional, organism-based.
Data set [2] is filed under the species Danio rerio. Kind of data set: Inhibition of pigmentation in zebrafish assessed as increase in histogram of black spots pre-treated with 0.2 mM compound at 9 hrs post fertilization followed by mock treatment for 37 hrs by microscopic analysis. In kind it is functional, organism-based.
Data set [3] is filed under the species Danio rerio. Kind of data set: Inhibition pigmentation in zebrafish assessed as increase in binary threshold pre-treated with 0.2 mM compound at 9 hrs post fertilization followed by mock treatment for 37 hrs by microscopic analysis. In kind it is functional, organism-based.
For data set [4], the species on record is Danio rerio. Kind of data set: Inhibition of alpha-MSH-induced pigmentation in zebrafish assessed as increase in binary threshold pre-treated with 0.2 mM compound at 9 hrs post fertilization followed by compound exposure for 37 hrs by microscopic analysis. In kind it is functional, organism-based.
Data set [5] in a line: 1-Octanol-water partition coefficient, log P of the compound by UV spectrophotometry-based shake flask method. In kind it is physicochemical.
A short description of data set [6]: Cytotoxicity against human HF16 cells assessed as decrease in cell viability at 200 uM after 24 hrs by MTT assay. In kind it is cell-based. Summed up: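 HF-16 human fetal foreskin fibroblasts exposed to compound at 200 μM, with 0.1% DMSO as vehicle control, for 24 hr. Viability was read by MTT assay. Data are means ± SEM, compared against the vehicle control.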

The species entered for data set [7] is Danio rerio. Kind of data set: Depigmentation effect on zebrafish assessed as eye color change from black to gray incubated for 63 hrs post fertilization by microscopic analysis. The class given is functional, organism-based. The method, boiled down:
(§1)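 Synchronized zebrafish embryos were kept in embryo medium containing compound at 50, 100 or 200 μM, added from DMSO to a final 0.1%. Mock control was 0.1% DMSO; positive control was HQ at 100 μM. Larval pigment spots were selected manually from dorsal-view microscope images, excluding eyes and yolk. Image analysis gave binary threshold, histogram and black-spot size; eye colour was scored visually. Data are means ± SEM versus mock.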

For data set [8], the species on record is Danio rerio. Kind of data set: Depigmentation effect on zebrafish assessed as increase in binary threshold incubated for 63 hrs post fertilization by microscopic analysis. The class given is functional, organism-based. The method, boiled down:
as §1

Data set [9] is filed under the species Danio rerio. Kind of data set: Depigmentation effect on zebrafish assessed as increase in histogram of black spots incubated for 63 hrs post fertilization by microscopic analysis. In kind it is functional, organism-based. The method, boiled down: as §1
The species named for data set [10] is Danio rerio. Kind of data set: Depigmentation effect on zebrafish assessed as decrease in size of black spots incubated for 63 hrs post fertilization by microscopic analysis. In kind it is functional, organism-based. The method, boiled down:
as §1

The species named for data set [11] is Danio rerio. Description: Inhibition of alpha-MSH-induced pigmentation in zebrafish assessed as increase in histogram of black spots pre-treated with 0.2 mM compound at 9 hrs post fertilization followed by compound exposure for 37 hrs by microscopic analysis. The class given is functional, organism-based.
Data set [12] is described as follows: Photostability of compound after 18 hrs under UV irradition condition. The class given is physicochemical. Summed up: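 Compound at 0.1 mM in 1X PBS, pH 7.4, was exposed to UV at ambient conditions for 18 h. UV spectra were compared before and after exposure; the HQ absorption band is at 289 nm.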
The species named for data set [13] is Danio rerio. Description: Inhibition of alpha-MSH-induced pigmentation in zebrafish assessed as decrease in size of black spots pre-treated with 0.2 mM compound at 9 hrs post fertilization followed by compound exposure for 37 hrs by microscopic analysis. The class given is functional, organism-based.
The nature of data set [14]: Drug degradation of compound assessed as Cu2+-mediated oxidation. The class given is physicochemical. The method, boiled down:
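Compound at 0.1 mM in 1X PBS, pH 7.4, was treated with 20 μM Cu2+. UV absorption spectra were recorded over a time course.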

Data set [15] in a line: Drug degradation assessed as hydrolysis at pH 3 to 9 by HPLC analysis. The class given is physicochemical. The following applies: buffer.
For data set [16], the species on record is Danio rerio. Description: Inhibition pigmentation in zebrafish assessed as increase in binary threshold pre-treated with 0.2 mM compound at 9 hrs post fertilization followed by compound exposure for 37 hrs by microscopic analysis. In kind it is functional, organism-based.
The species entered for data set [17] is Danio rerio. Kind of data set: Inhibition of pigmentation in zebrafish assessed as increase in histogram of black spots pre-treated with 0.2 mM compound at 9 hrs post fertilization followed by compound exposure for 37 hrs by microscopic analysis. The class given is functional, organism-based.
The species named for data set [18] is Danio rerio. Kind of data set: Inhibition of pigmentation in zebrafish assessed as decrease in size of black spots pre-treated with 0.2 mM compound at 9 hrs post fertilization followed by compound exposure for 37 hrs by microscopic analysis. The class given is functional, organism-based.
Data set [19] in a line: Drug degradation assessed as hydrolysis in 1M NaOH […] by HPLC analysis. The following applies: buffer. The class given is physicochemical.

As to `COCCOCCOCCOCCOc1ccc(O)cc1`, the inhibition entry in the data set listed under Danio rerio [1], in the data set filed under Danio rerio [2] and in the data set filed under Danio rerio [3] was “inactive” each time. For the same molecule, the inhibition result in the data set filed under Danio rerio [4], in the data set filed under Danio rerio [11], in the data set filed under Danio rerio [13], in the data set listed under Danio rerio [16], in the data set filed under Danio rerio [17] and in the data set listed under Danio rerio [18] was “Active” each time. In data set [5], the lipophilicity (logP) was -0.026. Moreover, the Activity entry in data set [6] was “Non-toxic”; in the data set listed under Danio rerio [7], “Dose-dependent effect”; in the data set listed under Danio rerio [8], “Dose-dependent effect”; in the data set listed under Danio rerio [9] it was “Dose-dependent effect”; in the data set filed under Danio rerio [10] it was “Dose-dependent effect”. Moreover, the Stability result in data set [12], in data set [14] and in [15] was “Stable” throughout.
Take `COCCOCCOCCOCC(=O)Oc1ccc(O)cc1`: in data set [5], the logP was -0.036. Besides, the Activity entry in [6] was “Toxic”; in the data set filed under Danio rerio [7] it was “Dose-dependent effect”; in the data set filed under Danio rerio [8], “Dose-dependent effect”; in the data set listed under Danio rerio [9] it was “Dose-dependent effect”; in the data set listed under Danio rerio [10], “Dose-dependent effect”. The values for the Stability entry in data set [12], in data set [14] and in data set [19] were “Stable”, “Stable” and “Unstable”, respectively.
Regarding `Oc1ccc(O)cc1` [HYDROQUINONE], the logP in data set [5] was 0.25. Also, in data set [6], the Activity result is “Toxic”. Further, in [12], the Stability result was “Unstable”. In addition, the Drug degradation entry in [14] (TDE = time-dependent effect) is given as “tde”.

For the origin of these results see ChEMBL document CHEMBL3745683, “Regulatory effect of hydroquinone-tetraethylene glycol conjugates on zebrafish pigmentation” (Bioorg Med Chem Lett, 2016).
